# Data as given in ChEMBL document CHEMBL1122774, “Tri- and tetrapeptide analogues of kinins as potential renal vasodilators” (J Med Chem, 1984).
# Square brackets hold non-standard residues; d marks the D form. Peptide text beside a SMILES is read from it. * marks the point of attachment. ξ: configuration not given here. Butanoyl(4-(4-HOPh)) = O=C(CCCc1ccc(O)cc1)*; Hydrocinnamoyl = O=C(CCc1ccccc1)*; ξαMeF = CC(N)(Cc1ccccc1)C(=O)O; PhAc = O=C(Cc1ccccc1)*; Bz = O=C(c1ccccc1)*
# Assays:
# Canis familiaris [1] = test: In vivo percent change in canine mean arterial blood pressure (MABP) at 300 ug/Kg/min.; assay type: functional, Canis lupus familiaris
# Outline: (§1)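 Primary screen in anesthetized dogs (7-17 kg). Drug infused separately at 3, 30 and 300 µg/(kg min), each infusion lasting 5 min, at about 15-min intervals. Read-outs are renal blood flow, mean arterial blood pressure, heart rate, and RVR (MABP / mean RBF), as percent change. Significance thresholds are defined per number of dogs; n = 1-3 dogs.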
# Canis familiaris [2] = test: Renal vasodilator activity in anesthetized dogs and percent change in renal vascular resistance (RVR) was determined at 30 ug/Kg/min; assay type: functional, Canis lupus familiaris; outline: as §1
# Canis familiaris [3] = test: In vivo percent change in canine heart rate at 30 ug/Kg/min.; assay type: functional, Canis lupus familiaris; outline: as §1
# Canis familiaris [4] = test: In vivo percent change in renal blood flow at 30 ug/Kg/min.; assay type: functional, Canis lupus familiaris, Kidney; outline: as §1
# Canis familiaris [5] = test: In vivo percent change in canine mean arterial blood pressure (MABP) at 3 ug/Kg/min.; assay type: functional, Canis lupus familiaris; outline: as §1
# Canis familiaris [6] = test: In vivo percent change in canine renal blood flow (RBF) at 3 ug/Kg/min.; assay type: functional, Canis lupus familiaris, Kidney; outline: as §1
# Canis familiaris [7] = test: In vivo percent change in canine renal blood flow (RBF) at 300 ug/Kg/min.; assay type: functional, Canis lupus familiaris, Kidney; outline: as §1
# Canis familiaris [8] = test: In vivo percent change in canine heart rate at 3 ug/Kg/min.; assay type: functional, Canis lupus familiaris; outline: as §1
# Canis familiaris [9] = test: In vivo percent change in canine heart rate at 300 ug/Kg/min.; assay type: functional, Canis lupus familiaris; outline: as §1
# Canis familiaris [10] = test: In vivo percent change in canine renal vascular resistance (RVR) at 300 ug/Kg/min.; assay type: functional, Canis lupus familiaris; outline: as §1
# Canis familiaris [11] = test: In vivo percent change in canine mean arterial blood pressure (MABP) at 30 ug/Kg/min.; assay type: functional, Canis lupus familiaris; outline: as §1
# Canis familiaris [12] = test: In vivo percent change in canine renal vascular resistance (RVR) at 3 ug/Kg/min.; assay type: functional, Canis lupus familiaris; outline: as §1
# Canis familiaris [13] = test: Renal vasodilator activity in anesthetized dogs and percent change in renal vascular resistance (RVR) was determined at 300 ug/kg min; assay type: functional, Canis lupus familiaris; outline: as §1
# Canis familiaris [14] = test: Renal vasodilator activity in anesthetized dogs and percent change in renal vascular resistance (RVR) was determined at 3 ug/kg min; assay type: functional, Canis lupus familiaris; outline: as §1
# Canis familiaris [15] = test: Renal vasodilator activity in anesthetized dogs and percent change in renal blood flow (RBF) was determined at 30 ug/kg min; assay type: functional, Canis lupus familiaris, Kidney; outline: as §1
# Canis familiaris [16] = test: Renal vasodilator activity in anesthetized dogs and percent change in renal blood flow (RBF) was determined at 300 ug/kg min; assay type: functional, Canis lupus familiaris, Kidney; outline: as §1
# Canis familiaris [17] = test: Renal vasodilator activity in anesthetized dogs and percent change in heart rate (HR) was determined at 3 ug/kg min; assay type: functional, Canis lupus familiaris; outline: as §1
# Canis familiaris [18] = test: Renal vasodilator activity in anesthetized dogs and percent change in heart rate (HR) was determined at 30 ug/kg min; assay type: functional, Canis lupus familiaris; outline: as §1
# Canis familiaris [19] = test: Renal vasodilator activity in anesthetized dogs and percent change in renal blood flow (RBF) was determined at 3 ug/kg min; assay type: functional, Canis lupus familiaris, Kidney; outline: as §1
# Canis familiaris [20] = test: Renal vasodilator activity in anesthetized dogs and percent change in mean arterial blood pressure (MABP) was determined at 3 ug/kg min; assay type: functional, Canis lupus familiaris; outline: as §1
# Canis familiaris [21] = test: Renal vasodilator activity in anesthetized dogs and percent change in renal vascular resistance (RVR) was determined at 30 ug/kg min; assay type: functional, Canis lupus familiaris; outline: as §1
# Canis familiaris [22] = test: Renal vasodilator activity in anesthetized dogs and percent change in heart rate (HR) was determined at 300 ug/kg min; assay type: functional, Canis lupus familiaris; outline: as §1
# Canis familiaris [23] = test: Renal vasodilator activity in anesthetized dogs and percent change in mean arterial blood pressure (MABP) was determined at 300 ug/kg min; assay type: functional, Canis lupus familiaris; outline: as §1
# Canis familiaris [24] = test: Renal vasodilator activity in anesthetized dogs and percent change in mean arterial blood pressure (MABP) was determined at 30 ug/kg min; assay type: functional, Canis lupus familiaris; outline: as §1
# Canis familiaris [25] = test: In vivo percent change in canine renal vascular resistance (RVR) at 30 ug/Kg/min.; assay type: functional, Canis lupus familiaris; outline: as §1
SMILES,Change (Canis familiaris [1]) [%],Change (Canis familiaris [3]) [%],Change (Canis familiaris [4]) [%],Change (Canis familiaris [5]) [%],Change (Canis familiaris [6]) [%],Change (Canis familiaris [7]) [%],Change (Canis familiaris [8]) [%],Change (Canis familiaris [9]) [%],Change (Canis familiaris [13]) [%],Change (Canis familiaris [14]) [%],Change (Canis familiaris [15]) [%],Change (Canis familiaris [16]) [%],Change (Canis familiaris [17]) [%],Change (Canis familiaris [18]) [%],Change (Canis familiaris [19]) [%],Change (Canis familiaris [20]) [%],Change (Canis familiaris [21]) [%],Change (Canis familiaris [22]) [%],Change (Canis familiaris [23]) [%],Change (Canis familiaris [24]) [%],other results
COc1ccc(CC(C)(NC(=O)[C@@H]2CCCN2C(=O)CCCc2ccc(O)cc2)C(=O)NCCCN)cc1OC.Cl (stereo partly specified),-1.5,-1,16.5,1.5,13.5,10.5,0.5,1.5,,,,,,,,,,,,,Change (Canis familiaris [2]): -15.5%; Change (Canis familiaris [10]): -10%; Change (Canis familiaris [11]): -2%; Change (Canis familiaris [12]): -11%
CC(Cc1ccccc1)(NC(=O)[C@@H]1CCCN1)C(=O)N1CCC[C@H]1C(=O)O (stereo partly specified) (H-Pro-[ξαMeF]-Pro-OH),,,,,,,,,-10,1,0,8,0,0,0,1,0,0,-3,0,
CC(Cc1ccccc1)(NC(=O)[C@@H]1CCCN1)C(=O)N[C@@H](CCCN=C(N)N)C(=O)O (stereo partly specified) (H-Pro-[ξαMeF]-Arg-OH),,,,,,,,,-5.3,0.3,9.3,7.3,-0.7,0,1.3,1,-7.3,0,-0.7,-0.3,
N=C(N)NCCC[C@H](NC(=O)[C@@H]1Cc2ccccc2CN1C(=O)CCCc1ccc(O)cc1)C(=O)O,-2,0,2,-1,7,-12,1,0,,,,,,,,,,,,,Change (Canis familiaris [2]): -1%; Change (Canis familiaris [10]): 11%; Change (Canis familiaris [11]): 1%; Change (Canis familiaris [12]): -6%
CC(Cc1ccccc1)(NC(=O)[C@@H]1CCCN1C(=O)CCCc1ccc(O)cc1)C(=O)N[C@@H](CCCN=C(N)N)C(=O)O (stereo partly specified),,,,,,,,,-11,-12,12,11,0,0,8,-4,-9,0,0,2,
CC(Cc1ccccc1)(NC(=O)[C@@H]1CCCN1C(=O)Cc1ccccc1)C(=O)N[C@@H](CCCN=C(N)N)C(=O)O (stereo partly specified) (PhAc-Pro-[ξαMeF]-Arg-OH),,,,,,,,,7,-4,0,-2,9,-2,4,0,0,0,5,0,
N=C(N)NCCC[C@H](NC(=O)[C@H](Cc1ccccc1)NC(=O)[C@@H]1CCCN1)C(=O)O (H-Pro-Phe-Arg-OH),,,,,,,,,0,-5,3,-3,-6,3,4,-1,-2,6,-4,1,
CC(Cc1ccccc1)(NC(=O)[C@@H]1CCCN1C(=O)CCCc1ccccc1)C(=O)N[C@@H](CCCN=C(N)N)C(=O)O (stereo partly specified),,,,,,,,,0,3,4.6,1,-3.6,0,0,3,-1.8,-1,1,2.8,
CC(CN[C@@H](CCCN=C(N)N)C(=O)O)(Cc1ccccc1)NC(=O)[C@@H]1CCCN1 (stereo partly specified),-5,4,8,1,0,7,0,-7,,,,,,,,,,,,,Change (Canis familiaris [25]): -6%; Change (Canis familiaris [10]): -11%; Change (Canis familiaris [11]): 1%; Change (Canis familiaris [12]): 1%
CC(Cc1ccccc1)(NC(=O)[C@@H]1CCCN1C(=O)CCCc1ccc(O)cc1)C(=O)NCCCCCC(=O)O (stereo partly specified),1,-2,-4,0,1,5,-4,-6,,,,,,,,,,,,,Change (Canis familiaris [2]): 5%; Change (Canis familiaris [10]): -4%; Change (Canis familiaris [11]): 2%; Change (Canis familiaris [12]): -1%
CC(Cc1ccccc1)(NC(=O)[C@@H]1CCCN1C(=O)CCc1ccccc1)C(=O)N[C@@H](CCCN=C(N)N)C(=O)O (stereo partly specified) (Hydrocinnamoyl-Pro-[ξαMeF]-Arg-OH),,,,,,,,,0,-7,2,1,8,1,5,-2,-5,-1,1,-3,
N=C(N)NCCC[C@H](NC(=O)[C@H](Cc1ccccc1)NC(=O)[C@@H]1CCCN1C(=O)CCCc1ccccc1)C(=O)O,,,,,,,,,1,-5.7,4,-1.7,2,1.7,5.3,1,-3.7,-1.7,-0.7,0.3,
CC(Cc1ccc(O)cc1)(NC(=O)[C@@H]1CCCN1C(=O)CCCc1ccc(O)cc1)C(=O)NCCCN.Cl (stereo partly specified),0,4,3.5,-2,8.5,10,1.5,3.5,,,,,,,,,,,,,Change (Canis familiaris [2]): -3%; Change (Canis familiaris [10]): 8.5%; Change (Canis familiaris [11]): 1%; Change (Canis familiaris [12]): -9.5%
CC(Cc1ccccc1)(NC(=O)[C@@H]1CCCN1C(=O)CCCCc1ccccc1)C(=O)N[C@@H](CCCN=C(N)N)C(=O)O (stereo partly specified),,,,,,,,,-2,-2,1,3,-1,-1,4,1,1,6,1,3,
O=C(NCC(=O)N1CCC[C@H]1C(=O)O)[C@@H](Cc1ccccc1)NC(=O)[C@@H]1CCCN1C(=O)CCCc1ccc(O)cc1 ({Butanoyl(4-(4-HOPh))}-P[dF]GP-OH),-1,-2,0,0,2,-1,1,-1,,,,,,,,,,,,,Change (Canis familiaris [2]): -1%; Change (Canis familiaris [10]): -1%; Change (Canis familiaris [11]): -1%; Change (Canis familiaris [12]): -2%
N=C(N)NCCC[C@H](NC(=O)[C@@H](Cc1ccccc1)NC(=O)[C@@H]1CCCN1C(=O)CCCc1ccccc1)C(=O)O,,,,,,,,,-4,-3,2,4,-3,0,3,0,-1,-2,0,1,
Cl.NCCCNC(=O)[C@@H]1Cc2ccccc2CN1C(=O)CCCc1ccc(O)cc1,,,,,,,,,-6,-6,6,5,1,-2,3,-2,-6,-1,-2,-1,
N=C(N)NCCC[C@H](NC(=O)[C@H](Cc1ccccc1)NC(=O)[C@@H]1CCCN1C(=O)c1ccccc1)C(=O)O (Bz-Pro-Phe-Arg-OH),,,,,,,,,11,2,0,-10,0,0,3,4,0,0,0,1,
